The term EC50 denotes the concentration that produces a half-maximal response.

Drawing on PubChem BioAssay AID588582 (Sanford-Burnham Center for Chemical Genomics, 2011), this text covers EC50 for 18 compounds.

Calls of active or inactive are those of the source.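 How the source made its calls: active means mean EC50 at or below 20 µM; inactive means the rest.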

In this assay the target is CHO-XBP1 luciferase reporter, IRE1-XBP1 arm activation. In words: activators of UPR adaptive arm reporter – cell-based, luciferase luminescence, set 2, counter-screen for UPR apoptotic arm activator project, SAR follow-up (AID 588582). Summed up:
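Test system: CHO-XBP1 luciferase reporter cells. Timing: cells plated 16–18 h before dosing, compound exposure 6 h at 37 °C. Signal: Steady-Glo luminescence. Doses: concentration series, DMSO ≤1% final.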
On the technique in general: Counterscreens check selectivity or assay interference.
Take `O=C(Nc1ccc(S(=O)(=O)N2CCC(Cl)CC2)cc1)c1ccc([N+](=O)[O-])o1`: the EC50 was > 80 µM (inactive).
For `CC1CN(S(=O)(=O)c2ccc(NC(=O)c3ccc([N+](=O)[O-])o3)cc2)CC(C)O1` (stereo not drawn), the EC50 is > 80 µM (inactive).
The value for `O=C(Nc1ccc(S(=O)(=O)N2CCC3(CCCCC3)CC2)cc1)c1ccc([N+](=O)[O-])o1` was > 80 µM (inactive); that for `Cn1c([N+](=O)[O-])cnc1C(=O)Nc1ccc(S(=O)(=O)N2CCC(C)(C)CC2)cc1` was > 80 µM (inactive); that for `O=C(Nc1nc2ccc(F)c(F)c2s1)c1ccccn1` was > 80 µM (inactive).
Next, `O=C(Nc1ccc(S(=O)(=O)N2CCC(F)CC2)cc1)c1ccc([N+](=O)[O-])o1`: > 80 µM (inactive); `O=C(Nc1nc2ccc(C(F)(F)F)cc2s1)c1ccccn1`: > 80 µM (inactive).
The value for `O=C(Nc1ccc(S(=O)(=O)C2CCOCC2)cc1)c1ccc([N+](=O)[O-])o1` was > 80 µM (inactive); that for `O=C(Nc1nc2c(F)ccc(F)c2s1)c1ccccn1` was > 80 µM (inactive).
As to `O=C(Nc1nc2cc(F)ccc2s1)c1ccccn1`, the EC50 is > 80 µM (inactive).
Next, `O=C(Nc1nc2ccc(Cl)cc2s1)c1ccccn1`: > 80 µM (inactive).
Next, `O=C(Nc1nc2cccc(F)c2s1)c1ccccn1`: > 80 µM (inactive); `O=C(Nc1nc2cc(F)c(F)cc2s1)c1ccccn1`: > 80 µM (inactive).
As for `O=C(Nc1nc2cc(F)cc(F)c2s1)c1ccccn1`, the EC50 is > 80 µM (inactive).
Next, `O=C(Nc1nc2c(F)c(F)ccc2s1)c1ccccn1`: > 80 µM (inactive); `CC1(C)CCN(S(=O)(=O)c2ccc(NC(=O)c3cccc([N+](=O)[O-])c3)cc2)CC1`: > 80 µM (inactive).
`CC1(C)CCN(S(=O)(=O)c2ccc(NC(=O)c3ccc(C(F)(F)F)o3)cc2)CC1`: the EC50 is > 80 µM (inactive).
`CC(C)(C)C1CCN(S(=O)(=O)c2ccc(NC(=O)c3ccc([N+](=O)[O-])o3)cc2)CC1`: the EC50 was > 80 µM (inactive).
